Converted amounts (≈) assume the structure as drawn. The source made the active and inactive calls. The calls are words filed in the database; no cut-off is given here.
Assays:
[1] = test system: Respiratory syncytial virus; experiment: Antiviral activity against RSV infected in human HeLa cells assessed as inhibition of virus-induced cytopathic effect after 3 days by MTS assay; type: functional, organism-based; settings: 72 h
In short: (§1)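 Confluent cell monolayers were infected with 100 CCID50 of virus and allowed 2 h adsorption at 37 °C. Virus was then removed and serial compound dilutions were added. Cultures were incubated at 37 °C for 3 days, until CPE was complete in the untreated virus control. EC50 was the concentration giving 50% inhibition of virus-induced CPE, by visual score or by MTS formazan cell viability.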

[2] = test system: Coxsackievirus B4; experiment: Antiviral activity against Coxsackie virus B4 infected in human HeLa cells assessed as inhibition of virus-induced cytopathic effect after 3 days by MTS assay; type: functional, organism-based; settings: Enterovirus B, 72 h; in short: as §1
[3] = (§2) Cytotoxicity against human HeLa cells after 3 days by MTS assay; type: cell-based; settings: HeLa cells
In short: (§3)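 Uninfected HeLa cells were run in parallel with the antiviral assay and exposed to serial compound dilutions. CC50 is the 50% cytotoxic concentration from colorimetric formazan-based MTS cell viability.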

[4] = test system: HeLa; experiment: as §2; type: cell-based; settings: hela, 72 h; in short: as §3
[5] = test system: Vesicular stomatitis virus; experiment: Antiviral activity against VSV infected in human HeLa cells assessed as inhibition of virus-induced cytopathic effect after 3 days by MTS assay; type: functional, organism-based; settings: 72 h; in short: as §1
[6] = test system: Staphylococcus aureus; experiment: Antibacterial activity against Staphylococcus aureus after 24 hrs by serial dilution method; type: functional
[7] = test system: Bacillus subtilis; experiment: Antibacterial activity against Bacillus subtilis after 24 hrs by serial dilution method; type: functional
[8] = test system: Escherichia coli; experiment: Antibacterial activity against Escherichia coli after 24 hrs by serial dilution method; type: functional
[9] = test system: Candida albicans; experiment: Antifungal activity against Candida albicans after 48 hrs by serial dilution method; type: functional
In short: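 Serial compound dilutions in Sabouraud dextrose broth (tube dilution), incubated 37 °C for 48 h. MIC was read as the lowest concentration with no growth.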

[10] = test system: Aspergillus niger; experiment: Antifungal activity against Aspergillus niger after 7 days by serial dilution method; type: functional
[11] = test system: Feline coronavirus; experiment: Antiviral activity against Feline caronavirus infected in […] cells assessed as inhibition of virus-induced cytopathic effect after 3 days by MTS assay; type: functional, organism-based; in short: as §1
[12] = test system: Felid alphaherpesvirus 1; experiment: Antiviral activity against Feline herpesvirus 1 infected in […] cells assessed as inhibition of virus-induced cytopathic effect after 3 days by MTS assay; type: functional, organism-based; in short: as §1
[13] = test system: Human alphaherpesvirus 1; experiment: Antiviral activity against Herpes simplex virus 1 KOS infected in human HEL cells assessed as inhibition of virus-induced cytopathic effect after 3 days by MTS assay; type: functional, organism-based; in short: as §1
[14] = test system: Human alphaherpesvirus 2; experiment: Antiviral activity against Herpes simplex virus 2 G infected in human HEL cells assessed as inhibition of virus-induced cytopathic effect after 3 days by MTS assay; type: functional, organism-based; settings: strain G; in short: as §1
[15] = test system: Vaccinia virus; experiment: Antiviral activity against Vaccinia virus infected in human HEL cells assessed as inhibition of virus-induced cytopathic effect after 3 days by MTS assay; type: functional, organism-based; settings: Orthopoxvirus vaccinia; in short: as §1
[16] = test system: Human alphaherpesvirus 1; experiment: Antiviral activity against acyclovir-resistant […] kinase-deficient HSV1 KOS infected in human HEL cells assessed as inhibition of virus-induced cytopathic effect after 3 days by MTS assay; type: functional, organism-based; in short: as §1
[17] = test system: Vesicular stomatitis virus; experiment: Antiviral activity against VSV infected in human HEL cells assessed as inhibition of virus-induced cytopathic effect after 3 days by MTS assay; type: functional, organism-based; in short: as §1
[18] = test system: Influenza A virus; experiment: Antiviral activity against influenza A virus H1N1 infected in MDCK cells assessed as inhibition of virus-induced cytopathic effect after 3 days by MTS assay; type: functional, organism-based; in short: as §1
[19] = test system: Influenza A virus; experiment: Antiviral activity against influenza A virus H3N2 infected in MDCK cells assessed as inhibition of virus-induced cytopathic effect after 3 days by MTS assay; type: functional, organism-based; in short: as §1
[20] = test system: Influenza B virus; experiment: Antiviral activity against influenza B virus infected in MDCK cells assessed as inhibition of virus-induced cytopathic effect after 3 days by MTS assay; type: functional, organism-based; in short: as §1
[21] = test system: Human respirovirus 3; experiment: Antiviral activity against Parainfluenza 3 virus infected in african green monkey Vero cells assessed as inhibition of virus-induced cytopathic effect after 3 days by MTS assay; type: functional, organism-based; in short: as §1
[22] = test system: Mammalian orthoreovirus 1; experiment: Antiviral activity against Reovirus 1 infected in african green monkey Vero cells assessed as inhibition of virus-induced cytopathic effect after 3 days by MTS assay; type: functional, organism-based; in short: as §1
[23] = test system: Sindbis virus; experiment: Antiviral activity against Simbidis virus infected in african green monkey Vero cells assessed as inhibition of virus-induced cytopathic effect after 3 days by MTS assay; type: functional, organism-based; in short: as §1
[24] = test system: Coxsackievirus B4; experiment: Antiviral activity against Coxsackie virus B4 infected in african green monkey Vero cells assessed as inhibition of virus-induced cytopathic effect after 3 days by MTS assay; type: functional, organism-based; in short: as §1
[25] = test system: Punta Toro virus; experiment: Antiviral activity against Punta toro virus infected in african green monkey Vero cells assessed as inhibition of virus-induced cytopathic effect after 3 days by MTS assay; type: functional, organism-based; in short: as §1

| SMILES | EC50 [1] [µg/mL] | EC50 [2] [µg/mL] | MCC at 72 h [3] [µg/mL] | CC50 [4] [µg/mL] | EC50 [5] [µg/mL] | MBC [6] [uM/ml] | MBC [7] [uM/ml] | MBC [8] [uM/ml] | MFC [9] [uM/ml] | -logMIC [10] | MFC [10] [uM/ml] | inhibition [11] | inhibition [12] | inhibition [13] | inhibition [14] | inhibition [15] | inhibition [16] | inhibition [17] | inhibition [18] | inhibition [19] | also measured |
| --- | --- | --- | --- | --- | --- | --- | --- | --- | --- | --- | --- | --- | --- | --- | --- | --- | --- | --- | --- | --- | --- |
| COc1cc(OC)cc(C(=O)N/N=C/c2ccccc2Cl)c1 | > 20 | > 20 | 100 | 64 (≈ 201 µM) | 13.2 (≈ 41.4 µM) | >0.157 | 0.039 | >0.157 | 0.019 | 1.56 | >0.157 | inactive | inactive | inactive | inactive | inactive | inactive | inactive | inactive | inactive | -logMIC [9]: 2.01; inhibition [20]: inactive; inhibition [21]: inactive; inhibition [22]: inactive; inhibition [23]: inactive; inhibition [24]: inactive; inhibition [25]: inactive |
| COc1cc(OC)cc(C(=O)N/N=C/c2ccccc2)c1 | > 20 | > 20 | 100 | 61.2 (≈ 215 µM) | 6.5 (≈ 22.9 µM) | 0.088 | 0.044 | 0.177 | 0.011 | 1.66 | 0.022 | inactive | inactive | inactive | inactive | inactive | inactive | inactive | inactive | inactive | inhibition [20]: inactive; inhibition [21]: inactive; inhibition [22]: inactive; inhibition [23]: inactive; inhibition [24]: inactive; inhibition [25]: inactive |

Reference: ChEMBL document CHEMBL1177846, “Benzylidene/2-chlorobenzylidene hydrazides: synthesis, antimicrobial activity, QSAR studies and antiviral evaluation” (Eur J Med Chem, 2010)
